# Results as given in ChEMBL document CHEMBL1157591, “Selective benzimidazole inhibitors of the antigen receptor-mediated NF-kappaB activation pathway” (Bioorg Med Chem, 2010).
# Experiments:
# [1] = Metabolic stability in human liver microsomes assessed as half life in NADPH co-factor system by RP-HPLC; format: ADME, Microsome
# In short: (§1)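 Substrate at 100 µM with human liver microsomes or S9 at 1.6 mg/mL, NADPH-generating system (NADP+, 400 µM glucose-6-phosphate, DETAPAC, 4 IU/mL G6P dehydrogenase), 50 mM potassium phosphate pH 7.4, 37 °C with shaking. Started by adding HLM/S9. Aliquots at 0–60 min stopped in cold acetonitrile and run in duplicate. Parent loss measured by RP-HPLC.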
# [2] = Metabolic stability in human liver S9 fraction assessed as half life in NADPH co-factor system by RP-HPLC; format: ADME, subcellular; in short: as §1
# Liver microsomes [3] = assay: Metabolic stability in human liver microsomes in UDPG co-factor system by RP-HPLC; format: ADME, Microsome
# In short: (§2)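 Glucuronidation with UDPG cofactor plus lecithin, using HLM or S9 in 50 mM potassium phosphate pH 7.4 at 37 °C with shaking. Started by adding HLM/S9. Aliquots at 0–60 min stopped in cold acetonitrile and run in duplicate. Parent disappearance followed by RP-HPLC.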
# [4] = Metabolic stability in human liver S9 fraction in UDPG co-factor system by RP-HPLC; format: ADME, subcellular; in short: as §2
# Liver microsomes [5] = assay: Metabolic stability in human liver microsomes in PAPS co-factor system by RP-HPLC; format: ADME, Microsome
# In short: (§3)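 Substrate at 100 µM with HLM or S9 at 1.6 mg/mL and 100 µM PAPS in 50 mM Tris–HCl pH 7.4, 37 °C. Started by adding HLM/S9. Aliquots at 0, 5, 15, 30, 45 and 60 min stopped in cold acetonitrile and run in duplicate. Sulfation taken from parent disappearance by RP-HPLC.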
# [6] = Metabolic stability in human liver S9 fraction in PAPS co-factor system by RP-HPLC; format: ADME, subcellular; in short: as §3
# [7] = Inhibition of antigen receptor-mediated NF-kappaB activity in HEK293 cells after 16 hrs by luciferase reporter gene assay; settings: Homo sapiens, HEK293, 16 h
# Cytochrome P450 3A4 = Cytochrome P450 3A4 (Homo sapiens, UniProt P08684); assay: Inhibition of CYP3A4-mediated hydroxylation of testosterone in human liver microsomes in NADPH co-factor system by RP-HPLC; format: ADME, Microsome
# Sequence of Cytochrome P450 3A4 (P08684 whole entry): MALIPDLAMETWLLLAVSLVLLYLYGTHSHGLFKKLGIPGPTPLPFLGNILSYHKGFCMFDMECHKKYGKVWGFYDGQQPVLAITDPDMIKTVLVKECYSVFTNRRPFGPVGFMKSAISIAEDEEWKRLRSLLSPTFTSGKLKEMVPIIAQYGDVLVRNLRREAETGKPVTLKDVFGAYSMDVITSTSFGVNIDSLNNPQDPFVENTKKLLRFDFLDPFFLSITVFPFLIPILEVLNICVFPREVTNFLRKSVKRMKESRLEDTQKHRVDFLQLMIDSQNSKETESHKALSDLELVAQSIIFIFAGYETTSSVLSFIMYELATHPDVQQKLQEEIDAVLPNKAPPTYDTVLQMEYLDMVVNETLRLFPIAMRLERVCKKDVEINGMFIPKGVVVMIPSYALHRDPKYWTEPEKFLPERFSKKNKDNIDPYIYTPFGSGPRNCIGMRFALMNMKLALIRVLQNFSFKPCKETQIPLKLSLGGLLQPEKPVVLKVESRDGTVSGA
SMILES,IC50 [7],also measured
Cc1cc2nc(NCCCO)n(CC(=O)c3cc(C(C)(C)C)c(O)c(C(C)(C)C)c3)c2cc1C,0.07 µM,half-life [1]: 5.5 h; half-life [2]: 15.2 h; Stability (Liver microsomes [3]): Stable; Stability [4]: Stable; Stability (Liver microsomes [5]): Stable; Stability [6]: Stable
COCCCNc1nc2cc(C)c(C)cc2n1CC(=O)c1cc(C(C)(C)C)c(OC)c(C(C)(C)C)c1,0.25 µM,–
Cc1cc2nc(NCCCO)n(CC(=O)c3cc(C)c(O)c(C)c3)c2cc1C,> 5 µM,–
COc1c(C(C)(C)C)cc(C(=O)Cn2c(NCCCO)nc3cc(C)c(C)cc32)cc1C(C)(C)C,0.07 µM,IC50 (Cytochrome P450 3A4): 67 µM
Cc1cc2nc(N3CCC(Cc4ccccc4)CC3)n(CC(=O)c3cc(C(C)(C)C)c(O)c(C(C)(C)C)c3)c2cc1C,> 5 µM,–
COc1ccccc1N1CCN(c2nc3cc(C)c(C)cc3n2CC(=O)c2cc(C(C)(C)C)c(O)c(C(C)(C)C)c2)CC1,> 5 µM,–
Cc1cc2nc(N3CCN(Cc4ccccc4)CC3)n(CC(=O)c3cc(C(C)(C)C)c(O)c(C(C)(C)C)c3)c2cc1C,> 5 µM,half-life [2]: 4.4 h; Stability (Liver microsomes [3]): Stable; Stability [4]: Stable; Stability (Liver microsomes [5]): Stable; Stability [6]: Stable
Cc1cc2nc(N3CCC(C)CC3)n(CC(=O)c3cc(C(C)(C)C)c(O)c(C(C)(C)C)c3)c2cc1C,> 5 µM,–
Cc1cc2nc(N3CCN(CCO)CC3)n(CC(=O)c3cc(C(C)(C)C)c(O)c(C(C)(C)C)c3)c2cc1C,> 5 µM,half-life [2]: 4.6 h; Stability (Liver microsomes [3]): Stable; Stability [4]: Stable; Stability (Liver microsomes [5]): Stable; Stability [6]: Stable
C#CCNc1nc2cc(C)c(C)cc2n1CC(=O)c1cc(C(C)(C)C)c(O)c(C(C)(C)C)c1,> 8 µM,–
Cc1cc2nc(N3CCCC(C)C3)n(CC(=O)c3cc(C(C)(C)C)c(O)c(C(C)(C)C)c3)c2cc1C (centres undefined),> 5 µM,–
Cc1cc2nc(N3CCCCC3)n(CC(=O)c3cc(C(C)(C)C)c(O)c(C(C)(C)C)c3)c2cc1C,> 5 µM,–
Cc1cc2nc(N3CCC(O)CC3)n(CC(=O)c3cc(C(C)(C)C)c(O)c(C(C)(C)C)c3)c2cc1C,> 5 µM,–
Cc1cc2nc(N3CCOCC3)n(CC(=O)c3cc(C(C)(C)C)c(O)c(C(C)(C)C)c3)c2cc1C,> 5 µM,–
CCCCNc1nc2cc(C)c(C)cc2n1CC(=O)c1cc(C(C)(C)C)c(O)c(C(C)(C)C)c1,0.1 µM,–
Cc1cc2nc(N3CCC(O)C3)n(CC(=O)c3cc(C(C)(C)C)c(O)c(C(C)(C)C)c3)c2cc1C (centres undefined),> 5 µM,–

SMILES,IC50 [7],also measured
Cc1cc2nc(N3CCN(C)CC3)n(CC(=O)c3cc(C(C)(C)C)c(O)c(C(C)(C)C)c3)c2cc1C,> 5 µM,–
CCN1CCN(c2nc3cc(C)c(C)cc3n2CC(=O)c2cc(C(C)(C)C)c(O)c(C(C)(C)C)c2)CC1,> 5 µM,–
COCCCNc1nc2cc(C)c(C)cc2n1CC(=O)c1cc(C)c(O)c(C)c1,> 5 µM,–
Cc1cc2nc(N3CCCCC3CO)n(CC(=O)c3cc(C(C)(C)C)c(O)c(C(C)(C)C)c3)c2cc1C (centres undefined),> 5 µM,–
Cc1cc2nc(NCCCO)n(CC(=O)c3ccc(O)cc3)c2cc1C,> 5 µM,–
COC[C@@H]1CCCN1c1nc2cc(C)c(C)cc2n1CC(=O)c1cc(C(C)(C)C)c(O)c(C(C)(C)C)c1,> 5 µM,–
CCC1C(C)CN(c2nc3cc(C)c(C)cc3n2CC(=O)c2cc(C(C)(C)C)c(O)c(C(C)(C)C)c2)C1C (centres undefined),> 5 µM,–
COCCCNc1nc2cc(C)c(C)cc2n1CC(=O)c1cc(C(C)(C)C)c(O)c(C(C)(C)C)c1,0.25 µM,IC50 (Cytochrome P450 3A4): 97 µM
Cc1cc2nc(N3CCC[C@H]3CN3CCCC3)n(CC(=O)c3cc(C(C)(C)C)c(O)c(C(C)(C)C)c3)c2cc1C,> 5 µM,–
Cc1cc2nc(N3CC(C)CC(C)C3)n(CC(=O)c3cc(C(C)(C)C)c(O)c(C(C)(C)C)c3)c2cc1C (centres undefined),> 5 µM,–
Cc1cc2nc(N3CCCC3)n(CC(=O)c3cc(C(C)(C)C)c(O)c(C(C)(C)C)c3)c2cc1C,> 5 µM,–
Cc1cc2nc(N3CCCCC3C)n(CC(=O)c3cc(C(C)(C)C)c(O)c(C(C)(C)C)c3)c2cc1C (centres undefined),> 5 µM,–
Cc1cc2nc(N3CCCCC3CN(C)C)n(CC(=O)c3cc(C(C)(C)C)c(O)c(C(C)(C)C)c3)c2cc1C (centres undefined),> 5 µM,–
COCCCNc1nc2cc(C)c(C)cc2n1CC(=O)c1ccc(O)cc1,> 5 µM,–
C[C@]12CC[C@H]3[C@@H](CCC4=CC(=O)CC[C@@]43C)[C@@H]1CC[C@@H]2O [TESTOSTERONE],–,half-life [1]: 0.8 h
